A selection: hits, their analogues and other compounds. The true share with any hit is near 1.7%.
SUMO1 PPI mod – alters human SUMO1 binding to SIM partners; P63165; SUMO1 binding to a labelled peptide, TR-FRET, 1 h; inhibition, % at 20 µM; actives 0.33% (n = 360,000); in the data active = inhibition above about 37%
Target sequence (P63165 whole entry, looked up): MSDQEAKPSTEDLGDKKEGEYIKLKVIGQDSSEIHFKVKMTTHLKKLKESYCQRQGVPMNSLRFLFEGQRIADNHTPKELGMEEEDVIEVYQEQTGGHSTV
Scp1 inh – blocks human Scp-1 phosphatase activity. Q9GZU7. Recombinant Scp1, phosphopeptide, malachite green phosphate absorbance. inhibition, % at 20 µM. actives 0.88% (n = 340,000). AID 493091;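 active = inhibition above about 50% at 20 µM, limit read from the data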;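 also: plate controls were DMSO wells with enzyme for no effect and wells lacking enzyme for full effect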
Target sequence (Q9GZU7 76-261 limits assumed): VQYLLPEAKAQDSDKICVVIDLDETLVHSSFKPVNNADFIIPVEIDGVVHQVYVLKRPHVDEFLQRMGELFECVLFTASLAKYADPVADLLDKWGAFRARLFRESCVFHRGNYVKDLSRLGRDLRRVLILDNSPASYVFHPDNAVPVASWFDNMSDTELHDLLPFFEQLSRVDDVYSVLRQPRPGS
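Test system: SCP-1 phosphatase catalytic domain, residues 76-261; measured by: colorimetric phosphate reagent with accelerator and stabiliser, absorbance at 630 nm; timing: enzyme reaction 45 min at room temperature, colour 5 min, stabilisation 30 min; also added: Phosphorylated 17-residue peptide substrate; compound dosing: one concentration, 20 µM, with 1.0% DMSO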
LMPTP inh – LMPTP (human) inhibition; AID 651560; inhibition, % at 20 µM; recombinant LMPTP-A, OMFP fluorogenic substrate, fluorescence intensity; actives 0.22% (n = 360,000);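 active = compounds that cut the enzyme signal by at least half of the control window in the single-dose screen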;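 also: plate controls were DMSO wells with enzyme plus substrate for no effect and substrate without enzyme for full effect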
Target sequence (P24666 whole entry, looked up): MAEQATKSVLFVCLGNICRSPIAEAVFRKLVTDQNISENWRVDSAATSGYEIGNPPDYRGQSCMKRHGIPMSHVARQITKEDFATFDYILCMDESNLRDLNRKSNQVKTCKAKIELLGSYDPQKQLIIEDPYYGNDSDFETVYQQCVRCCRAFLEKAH
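Test system: LMPTP-A phosphatase enzyme; input: 0.625 nM LMPTP-A final; reagent: OMFP substrate, 400 µM final; compound dosing: 20 µM single dose, 3% DMSO; incubation: 50 min dark incubation at room temperature; measured by: endpoint fluorescence intensity from OMFP dephosphorylation; measure: % inhibition relative to no-enzyme and uninhibited control wells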
STEP block – inhibitors of human striatal-enriched phosphatase STEP; recombinant STEP, OMFP fluorogenic substrate, fluorescence; inhibition, % at 20 µM; actives 0.25% (n = 360,000);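 active = inhibition at 20 µM, scaled per plate between control wells, above about 37%, limit read from the data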;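 also: 0% = DMSO with enzyme and substrate and 100% = substrate only without enzyme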
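System: isolated STEP enzyme; schedule: 20 min enzyme reaction at room temperature, protected from light; medium: Bis-Tris buffer pH 6.0, 2.5 mM DTT, 0.005% Tween 20; signal: fluorescence, 480/540 nm; dosing: single compound dose of 20 µM, 1% DMSO final; also added: OMFP substrate, 25 µM final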
DNMT1 inh – blocks human DNA methyltransferase DNMT1; P26358; DNMT1 molecular beacon, Hinp1I cleavage, fluorescence; inhibition (reported as % activation of signal), % at 10 µM; actives 0.83% (n = 360,000); in the data active = inhibition above about 50%
DNMT1 interf DR – shows spectral interference in the DNMT1 beacon assay; shares compounds with DNMT1 inh; molecular beacon fluorescence, spectral interference counter-screen; IC50, µM; 200 tested, under 10 active; AID 602382; call rule not given here
DNMT1 inh conf – DNMT1 inhibition confirmation, single concentration; shares compounds with DNMT1 inh; DNMT1 molecular beacon HinP1I cleavage, fluorescence; inhibition, % at 10 µM; actives 8% (n = 2,300); AID 602385;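 active = average inhibition of at least 30% in the single-concentration confirmation test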
Beacon interf – counter-screen for DNMT1 inhibitors: spectral interference; AID 602387; DNMT1 molecular beacon spectral interference counterscreen, fluorescence 485/520; shares compounds with DNMT1 inh; activation (fluorescence interference), % at 10 µM; actives 1% (n = 2,300);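 active = activation of at least 30% at 10 µM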;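 also: DNMT1 catalytic domain with a HinP1I cleavage step and a FAM/dabcyl DNA beacon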
Starred values were filed as active, the others as inactive; nt = no result given.

SMILES	SUMO1 PPI mod	Scp1 inh	LMPTP inh	STEP block	DNMT1 inh	DNMT1 inh conf	Beacon interf	others
Cc1sc(NC(=O)c2sc3nc4c(C)cccc4cc3c2N)c(C#N)c1C	6	-4	3	3	88*	9	-1
O=C(CCCCCn1c(=S)[nH]c2cc3c(cc2c1=O)OCO3)N1CCN(c2ccccc2)CC1	1	-6	2	4	66*	-2	-6
NC(=O)CC(NC(=O)Cc1ccc(Cl)cc1)c1ccc(N2CCC(Cc3ccccc3)CC2)c([N+](=O)[O-])c1 (centres undefined)	-4	0	1	-1	71*	1	2
COc1ccc2c(c1)c(=O)oc1c(C)c(OCC(=O)N3CCc4ccccc4C3)ccc12	2	-3	1	-2	32	nt	nt
Cc1cccc(NC(=O)c2ncn3c2C(=O)NC[C@H]3C)c1	6	nt	-1	-2	-5	nt	nt
Cc1ccccc1NC(=O)COC(=O)/C=C/c1cn(-c2ccccc2)nc1-c1cccnc1	1	4	1	5	52*	1	-4
c1ccc(OCCCCn2cnc3ccccc32)cc1	-1	1	0	3	74*	2	5
Cc1ccc(CCN2CC(C(=O)NCCN3CCOCC3)CC2=O)cc1 (centres undefined)	nt	0	nt	nt	nt	nt	nt
O=C(N=Nc1c(O)n(Cc2ccccc2)c2ccccc12)c1ccc(O)cc1	-10	-14	0	1	-5	nt	nt
Cc1ccc(NC(=O)CN2C(=O)S/C(=C/c3ccc(-c4cc(C(=O)O)ccc4C)o3)C2=O)cc1C	26	73*	23	10	111*	118*	0	DNMT1 interf DR=>99
CC(=O)Nc1ccc(CNc2nc3cc(-c4cccc(C(F)(F)F)c4)sc3c(=O)n2C)cc1	-10	nt	5	0	61*	5	7
COc1ccc(-c2nc(SC(C)C(=O)NC3CC3)n[nH]2)cc1 (centres undefined)	0	10	0	-2	-2	nt	nt
O=C(/C=C/c1cccc([N+](=O)[O-])c1)c1cccs1	-12	-10	1	-2	2	nt	nt
CC1(C)CC(=O)C=C(c2ccc(COC(=O)c3ccc(-c4ccccc4)cc3)cc2)C1=O	0	nt	2	2	6	nt	nt
Cc1ccc(Nc2nc(=O)c3cc([N+](=O)[O-])ccc3s2)cc1	-20	29	14	4	59*	1	-4
COc1ccc(Cl)cc1-c1nc(SCC(=O)NCC2CCCO2)n[nH]1 (centres undefined)	2	-3	-2	-2	1	nt	nt
COCCn1c(-c2ccc(-c3ccc([N+](=O)[O-])cc3Br)o2)nc2c1c(=O)[nH]c(=O)n2CC(C)C	-8	-7	4	0	70*	-1	-1
C=CCc1cccc2cc(C(=O)Nc3ccc(CC(=O)O)cc3)c(=O)oc12	-4	29	1	8	81*	5	6
CC(=O)c1ccc(N2CCN(C(C)C(=O)NC3CCCc4ccccc43)CC2)cc1 (centres undefined)	-1	1	-1	-1	-4	nt	nt
CCCNC(=O)Nc1cc(OC)c(OC)cc1Cc1nccc2cc(OC)c(OC)cc12	-3	0	0	-2	44	nt	nt
Cc1nn(Cc2c(Cl)cccc2Cl)c(C)c1NC(=O)c1cn(-c2ccccc2)nc1-c1ccccc1	-2	1	2	5	68*	-2	-6
CC(C)c1ccc(N(C(=O)CNC(=O)c2ccco2)C(C(=O)NC2CCCC2)c2ccncc2)cc1 (centres undefined)	0	-3	0	-2	0	nt	nt
COc1cc(OC)c(C(=O)OC(C)C(=O)NCc2ccc3c(c2)OCO3)cc1OC (centres undefined)	3	-12	3	-2	2	nt	nt
CCCn1nc(C(=O)NCC2COc3ccccc3O2)c2ccccc2c1=O (centres undefined)	6	-10	0	0	-3	nt	nt
CC(=O)COc1ccc2oc(=O)cc(-c3cc4ccccc4o3)c2c1	-39	-8	4	3	-4	nt	nt
CCCCN(C)CCn1c(=S)[nH]c2ncccc2c1=O	-2	-2	-3	5	94*	0	-1

Screening results (PubChem BioAssay)
